Article PMC11843577 (RSC Medicinal Chemistry, 2025)

Assays:
full-length TDP1 = full-length TDP1 (Homo sapiens, UniProt Q9NUW8); experiment: TDP1 gel-based fluorescence assay in vitro; type: biochemical
TDP1 in HCT116 cell line = TDP1 in HCT116 cell line (Homo sapiens, UniProt Q9NUW8); experiment: Western blot for TDP1 degradation; type: cell-based; details: 5h 10 μM within 6 h, 5h 0.1-100 μM and 5i 10, 100 μM within 24 h
HCT116 cell line = experiment: Synergy assay with camptothecin; type: cell-based, human; details: HCT116, compound at 10 μM, 72 h cell viability
How it was run: (§1)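 HCT116 colon or U2OS osteosarcoma cells were seeded at 2 × 10³ cells per well and cultured for 72 h in medium containing the test compound together with camptothecin. Viability was read by CellTiter-Glo luminescence, and synergy was judged from these viability data.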

U2OS cell line = experiment: Synergy assay with camptothecin; type: cell-based, human; details: compound at 10 μM, 72 h cell viability
How it was run: as §1

full-length TDP2 = target: T1, full-length TDP2 (Homo sapiens, UniProt O95551); experiment: TDP2 gel-based fluorescence assay in vitro; type: biochemical; details: ratio of IC50 values of TDP2 vs. TDP1
T1 sequence (O95551 1-362): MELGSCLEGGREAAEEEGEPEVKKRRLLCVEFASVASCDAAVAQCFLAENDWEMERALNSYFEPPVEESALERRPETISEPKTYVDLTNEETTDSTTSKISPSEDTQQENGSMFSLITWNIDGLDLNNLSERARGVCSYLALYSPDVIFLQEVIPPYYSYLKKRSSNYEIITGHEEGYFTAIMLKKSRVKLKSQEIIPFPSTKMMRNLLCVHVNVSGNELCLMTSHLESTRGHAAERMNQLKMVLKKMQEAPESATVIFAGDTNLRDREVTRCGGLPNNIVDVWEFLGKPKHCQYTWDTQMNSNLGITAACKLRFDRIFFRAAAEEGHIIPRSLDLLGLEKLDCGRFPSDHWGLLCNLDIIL

Sequence of full-length TDP1 (Q9NUW8 whole entry): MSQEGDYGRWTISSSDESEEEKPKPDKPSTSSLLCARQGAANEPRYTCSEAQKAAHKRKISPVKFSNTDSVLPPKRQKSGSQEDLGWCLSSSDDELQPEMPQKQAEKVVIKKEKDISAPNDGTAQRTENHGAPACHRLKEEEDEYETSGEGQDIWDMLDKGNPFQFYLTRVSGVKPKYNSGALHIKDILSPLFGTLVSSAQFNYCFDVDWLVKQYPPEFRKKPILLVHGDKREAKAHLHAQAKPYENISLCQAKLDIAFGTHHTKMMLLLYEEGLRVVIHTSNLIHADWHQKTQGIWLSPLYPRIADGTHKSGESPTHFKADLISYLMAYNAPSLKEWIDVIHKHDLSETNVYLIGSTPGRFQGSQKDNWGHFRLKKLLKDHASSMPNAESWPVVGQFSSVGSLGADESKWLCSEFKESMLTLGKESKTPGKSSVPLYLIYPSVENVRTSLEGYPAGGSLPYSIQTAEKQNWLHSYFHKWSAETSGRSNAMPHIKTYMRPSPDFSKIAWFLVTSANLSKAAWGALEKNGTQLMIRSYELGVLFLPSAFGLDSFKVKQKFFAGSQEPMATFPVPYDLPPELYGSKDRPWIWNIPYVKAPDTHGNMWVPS
Sequence of TDP1 in HCT116 cell line (Q9NUW8 whole entry): as above

Cc1ncsc1-c1ccc(CNC(=O)[C@@H]2C[C@@H](O)CN2C(=O)[C@@H](NC(=O)COCCOCCOCCn2cc(COc3ccc(-c4nc5cc(-c6ccccc6)ccn5c4Nc4ccc(C(=O)O)cc4)cc3)nn2)C(C)(C)C)cc1 [Compound 5b, 4-((2-(4-((1-((S)-13-((2S,4R)-4-Hydroxy-2-((4-(4-methylthiazol-5-yl)benzyl)carbamoyl)pyrrolidine-1-carbonyl)-14,14-dimethyl-11-oxo-3,6,9-trioxa-12-azapentadecyl)-1H-1,2,3-triazol-4-yl)methoxy)phenyl)-7-phenylimidazo[1,2-a]pyridin-3-yl)amino)benzoic acid]
TDP1 IC50 (full-length TDP1): failed to exhibit TDP1 inhibitory potency within the range tested

Cc1ncsc1-c1ccc(CNC(=O)[C@@H]2C[C@@H](O)CN2C(=O)[C@@H](NC(=O)COCCOCCOCCOCCn2cc(COc3ccc(-c4nc5cc(-c6ccccc6)ccn5c4Nc4ccc(C(=O)O)cc4)cc3)nn2)C(C)(C)C)cc1 [Compound 5c, 4-((2-(4-((1-((S)-16-((2S,4R)-4-Hydroxy-2-((4-(4-methylthiazol-5-yl)benzyl)carbamoyl)pyrrolidine-1-carbonyl)-17,17-dimethyl-14-oxo-3,6,9,12-tetraoxa-15-azaoctadecyl)-1H-1,2,3-triazol-4-yl)methoxy)phenyl)-7-phenylimidazo[1,2-a]pyridin-3-yl)amino)benzoic acid]
TDP1 IC50 (full-length TDP1): failed to exhibit TDP1 inhibitory potency within the range tested

O=C(COc1cccc2c1C(=O)N(C1CCC(=O)NC1=O)C2=O)NCCCCn1cc(COc2ccc(-c3nc4cc(-c5ccccc5)ccn4c3Nc3ccc(C(=O)O)cc3)cc2)nn1 (stereo not shown) [Compound 5d, 4-((2-(4-((1-(4-(2-((2-(2,6-Dioxopiperidin-3-yl)-1,3-dioxoisoindolin-4-yl)oxy)acetamido)butyl)-1H-1,2,3-triazol-4-yl)methoxy)phenyl)-7-phenylimidazo[1,2-a]pyridin-3-yl)amino)benzoic acid]
TDP1 IC50 (full-length TDP1): did not show TDP1 inhibitory potency within the range tested

O=C(COc1cccc2c1C(=O)N(C1CCC(=O)NC1=O)C2=O)NCCCCn1cc(COc2ccc(-c3nc4ccccn4c3Nc3ccc(C(=O)O)cc3)cc2)nn1 (stereo not shown) [Compound 5e, 4-((2-(4-((1-(4-(2-((2-(2,6-Dioxopiperidin-3-yl)-1,3-dioxoisoindolin-4-yl)oxy)acetamido)butyl)-1H-1,2,3-triazol-4-yl)methoxy)phenyl)imidazo[1,2-a]pyridin-3-yl)amino)benzoic acid]
TDP1 IC50 (full-length TDP1): did not show TDP1 inhibitory potency within the range tested

O=C(COc1cccc2c1C(=O)N(C1CCC(=O)NC1=O)C2=O)NCCCCn1cc(-c2ccc(-c3nc4ccccn4c3Nc3ccc(C(=O)O)cc3)cc2)nn1 (stereo not shown) [Compound 5g, 4-((2-(4-(1-(4-(2-((2-(2,6-Dioxopiperidin-3-yl)-1,3-dioxoisoindolin-4-yl)oxy)acetamido)butyl)-1H-1,2,3-triazol-4-yl)phenyl)imidazo[1,2-a]pyridin-3-yl)amino)benzoic acid]
TDP1 IC50 (full-length TDP1): did not show TDP1 inhibitory potency within the range tested

O=C1CCC(N2C(=O)c3cccc(NCc4cn(Cc5ccc(-c6nc7cc(-c8ccccc8)ccn7c6Nc6ccc(C(=O)O)cc6)cc5)nn4)c3C2=O)C(=O)N1 (stereo not shown) [Compound 5h, 4-((2-(4-((4-(((2-(2,6-Dioxopiperidin-3-yl)-1,3-dioxoisoindolin-4-yl)amino)methyl)-1H-1,2,3-triazol-1-yl)methyl)phenyl)-7-phenylimidazo[1,2-a]pyridin-3-yl)amino)benzoic acid]
TDP1 degradation compared with GAPDH (TDP1 in HCT116 cell line): unable to observe degradation effects | Synergy in combination with TOP1 inhibitor camptothecin (CPT) (HCT116 cell line): failed to show synergy | Synergy in combination with TOP1 inhibitor camptothecin (CPT) (U2OS cell line): failed to show synergy

CN(Cc1cn(Cc2ccc(-c3nc4cc(-c5ccccc5)ccn4c3Nc3ccc(C(=O)O)cc3)cc2)nn1)c1cccc2c1C(=O)N(C1CCC(=O)NC1=O)C2=O (stereo not shown) [Compound 5i, 4-((2-(4-((4-(((2-(2,6-Dioxopiperidin-3-yl)-1,3-dioxoisoindolin-4-yl)(methyl)amino)methyl)-1H-1,2,3-triazol-1-yl)methyl)phenyl)-7-phenylimidazo[1,2-a]pyridin-3-yl)amino)benzoic acid]
TDP1 degradation compared with GAPDH (TDP1 in HCT116 cell line): unable to observe degradation effects

O=C1CCC(N2C(=O)c3cccc(NCCc4cn(Cc5ccc(-c6nc7cc(-c8ccccc8)ccn7c6Nc6ccc(C(=O)O)cc6)cc5)nn4)c3C2=O)C(=O)N1 (stereo not shown) [Compound 5j, 4-((2-(4-((4-(2-((2-(2,6-Dioxopiperidin-3-yl)-1,3-dioxoisoindolin-4-yl)amino)ethyl)-1H-1,2,3-triazol-1-yl)methyl)phenyl)-7-phenylimidazo[1,2-a]pyridin-3-yl)amino)benzoic acid]
TDP1 selectivity (full-length TDP2): 1.4
